# Measured values from ChEMBL document CHEMBL2384924, “Antagonists for the orphan G-protein-coupled receptor GPR55 based on a coumarin scaffold” (J Med Chem, 2013).
# The source made the active and inactive calls. Unless noted, the rule behind the calls is not given here.
# Molecular target: T1, N-arachidonyl glycine receptor (Homo sapiens, UniProt Q14330)
# T1 sequence (Q14330 whole entry): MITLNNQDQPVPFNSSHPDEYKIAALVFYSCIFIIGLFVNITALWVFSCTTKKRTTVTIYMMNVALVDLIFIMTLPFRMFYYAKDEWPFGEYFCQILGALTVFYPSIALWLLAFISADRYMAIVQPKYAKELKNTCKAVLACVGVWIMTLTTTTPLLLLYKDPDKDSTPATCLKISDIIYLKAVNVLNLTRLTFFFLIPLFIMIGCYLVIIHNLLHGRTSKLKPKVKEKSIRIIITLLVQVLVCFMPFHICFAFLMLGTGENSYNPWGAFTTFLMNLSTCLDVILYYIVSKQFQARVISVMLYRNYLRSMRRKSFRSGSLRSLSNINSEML
# Test: Antagonist activity at human GPR18 transfected in CHO cells assessed as delta9-THC-induced beta-arrestin recruitment incubated 60 mins prior to delta9-THC addition by beta-arrestin translocation assay
# Assay type: cell-based
# Settings: not given
# Summary of the method: (§1)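 CHO cells stably expressing human GPR18 were seeded at 20,000 cells/well for 24 h at 37°C. Compound in PBS/10% DMSO/0.1% BSA was added 60 min before the GPR18 agonist 3 at 10 µM. The supplier's detection reagent was used, and luminescence was read after 60 min at RT. Screening was at 10 µM (% inhibition); IC50 from concentration-inhibition curves. Three independent experiments in duplicate.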
row,SMILES,IC50
1,CCCCCc1cc(O)c2cc(Cc3cccc(O)c3)c(=O)oc2c1,> 10 µM
2,CCCCCCCC(C)(C)c1cc(O)c2cc(Cc3ccccc3O)c(=O)oc2c1,12.5 µM
3,CCCCCc1cc(OC)c2cc(Cc3ccccc3C)c(=O)oc2c1,> 10 µM
4,CCCCCc1cc(OC)c2cc(Cc3ccc(Cl)cc3)c(=O)oc2c1,10 µM
5,CCCCCc1cc(OC)c2cc(Cc3ccccc3OC)c(=O)oc2c1,> 10 µM
6,CCCCCCC(C)(C)c1cc(O)c2cc(Cc3ccccc3)c(=O)oc2c1,8.1 µM

# Molecular target: T2, G-protein coupled receptor 55 (Homo sapiens, UniProt Q9Y2T6)
# T2 sequence (Q9Y2T6 whole entry): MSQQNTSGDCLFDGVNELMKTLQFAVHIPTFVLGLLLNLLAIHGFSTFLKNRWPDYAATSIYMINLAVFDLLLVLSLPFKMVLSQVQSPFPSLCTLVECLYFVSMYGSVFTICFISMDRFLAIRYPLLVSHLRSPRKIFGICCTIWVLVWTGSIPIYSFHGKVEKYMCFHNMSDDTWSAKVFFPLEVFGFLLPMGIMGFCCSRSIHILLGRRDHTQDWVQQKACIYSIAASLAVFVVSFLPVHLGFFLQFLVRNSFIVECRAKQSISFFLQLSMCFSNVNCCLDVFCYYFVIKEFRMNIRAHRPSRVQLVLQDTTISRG
# Test: Antagonist activity at human GPR55 transfected in CHO cells assessed as inhibition of LPI-induced beta-arrestin recruitment incubated 60 mins prior to LPI addition by Gaddum method
# Assay type: cell-based
# Settings: not given
# Summary of the method: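 In the human GPR55 CHO β-arrestin luminescence assay, full LPI concentration-response curves were run without and with 3-4 antagonist concentrations. Antagonist was preincubated 1 h, then incubated with agonist […]. KB was estimated by the Gaddum method. Three independent experiments in duplicate.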
row,SMILES,Kb
1,CCCCCCCC(C)(C)c1cc(O)c2cc(Cc3ccccc3O)c(=O)oc2c1,0.561 µM

# Molecular target: T3, Cannabinoid receptor 1 (Homo sapiens, UniProt P21554)
# T3 sequence (P21554 whole entry): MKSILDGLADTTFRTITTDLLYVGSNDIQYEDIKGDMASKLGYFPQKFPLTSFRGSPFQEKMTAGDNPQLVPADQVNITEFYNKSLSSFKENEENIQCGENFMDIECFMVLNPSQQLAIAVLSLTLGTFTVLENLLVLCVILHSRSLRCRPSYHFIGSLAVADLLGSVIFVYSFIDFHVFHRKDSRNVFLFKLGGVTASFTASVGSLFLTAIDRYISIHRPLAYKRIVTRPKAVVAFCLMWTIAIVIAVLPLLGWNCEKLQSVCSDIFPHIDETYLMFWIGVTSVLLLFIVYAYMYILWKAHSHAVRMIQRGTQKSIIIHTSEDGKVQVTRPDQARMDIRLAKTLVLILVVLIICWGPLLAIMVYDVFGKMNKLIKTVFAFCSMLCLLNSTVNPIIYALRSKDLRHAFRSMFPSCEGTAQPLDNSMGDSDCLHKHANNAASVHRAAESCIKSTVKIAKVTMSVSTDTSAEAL
# Test: Agonist activity at human CB1 receptor expressed in CHOK1 cells assessed as […] of forskolin-stimulated cAMP level at 10 uM
# Assay type: functional, cell-based
# Settings: CHO-K1
row,SMILES,Activity
1,CCCCCc1cc(OC)c2cc(Cc3ccccc3OC)c(=O)oc2c1,Active
2,CCCCCCC(C)(C)c1cc(O)c2cc(Cc3ccccc3)c(=O)oc2c1,Active

# Molecular target: T2, G-protein coupled receptor 55
# Test: Antagonist activity at human GPR55 expressed in HEK293 cells assessed as inhibition of LPI-induced beta-arrestin recruitment incubated 60 mins prior to LPI addition by beta-arrestin translocation assay
# Assay type: cell-based
# Design: scale not given: the % may be the effect or the level left
# Settings: not given
row,SMILES,Activity
1,C=C(C)[C@@H]1CCC(C)=C[C@H]1c1c(O)cc(CCC)cc1O,56%
2,CCCc1cc(O)c2c(c1)OC(C)(C)[C@@H]1CCC(C)=C[C@@H]21,50%

# Molecular target: T2, G-protein coupled receptor 55
# Test: Antagonist activity at human GPR55 transfected in CHO cells assessed as inhibition of LPI-induced beta-arrestin recruitment incubated 60 mins prior to LPI addition by beta-arrestin translocation assay
# Assay type: cell-based
# Settings: not given
# Summary of the method: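 CHO cells stably expressing human GPR55 were seeded at 20,000 cells/well for 24 h at 37°C. Compound in PBS/10% DMSO/0.1% BSA was added 60 min before 1 µM LPI. Galacton-Star/Emerald-II/lysis buffer (pH 8) was applied for 60 min at RT, with luminescence read-out. Screening was at 10 µM (% inhibition). IC50 was measured where inhibition exceeded 60%. Three independent experiments in duplicate.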
SMILES,IC50,inhibition
CCCCCc1cc(O)c2cc(Cc3cccc(O)c3)c(=O)oc2c1,10.6 µM,–
CCCCCCCC(C)(C)c1cc(O)c2cc(Cc3ccccc3O)c(=O)oc2c1,0.113 µM,Dose-dependent effect
CCCCCc1cc(OC)c2cc(Cc3ccccc3C)c(=O)oc2c1,5.08 µM,–
CCCCCc1cc(OC)c2cc(Cc3ccc(Cl)cc3)c(=O)oc2c1,3.29 µM,–
CCCCCc1cc(OC)c2cc(Cc3ccccc3OC)c(=O)oc2c1,6.35 µM,–
CCCCCCC(C)(C)c1cc(O)c2cc(Cc3ccccc3)c(=O)oc2c1,0.358 µM,–
CCCCC1(c2cc(O)c3cc(Cc4ccccc4O)c(=O)oc3c2)CCCC1,0.854 µM,–

# Molecular target: T4, Cannabinoid receptor 2 (Homo sapiens, UniProt P34972)
# T4 sequence (P34972 whole entry): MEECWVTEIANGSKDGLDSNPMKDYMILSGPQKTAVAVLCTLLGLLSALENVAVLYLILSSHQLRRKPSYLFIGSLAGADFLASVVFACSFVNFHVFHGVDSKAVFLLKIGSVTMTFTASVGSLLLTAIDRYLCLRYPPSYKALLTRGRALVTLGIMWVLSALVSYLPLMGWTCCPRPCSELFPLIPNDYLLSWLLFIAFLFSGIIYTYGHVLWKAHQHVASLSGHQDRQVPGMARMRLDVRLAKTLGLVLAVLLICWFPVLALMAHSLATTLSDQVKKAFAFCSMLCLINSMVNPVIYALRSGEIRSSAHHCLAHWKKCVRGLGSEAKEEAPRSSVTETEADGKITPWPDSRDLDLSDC
# Test: Displacement of [3H]-CP55,940 from human CB2 receptor transfected in CHOK1 cells
# Assay type: cell-based, CHO-K1
# Settings: not given
# Summary of the method: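 CHO cells stably expressing human CB2 supplied the membranes, 1 µg protein per vial. Compounds were screened at 10 µM, and full competition curves were run where inhibition was about 50% or more. Three independent experiments in duplicate.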
row,SMILES,Ki
1,CCCCCc1cc(OC)c2cc(Cc3ccc(Cl)cc3)c(=O)oc2c1,0.578 µM

# Molecular target: T3, Cannabinoid receptor 1
# Test: Displacement of [3H]-CP55,940 from human CB1 receptor transfected in CHOK1 cells
# Assay type: cell-based, CHO-K1
# Settings: not given
row,SMILES,Ki
1,CCCCCc1cc(OC)c2cc(Cc3ccc(Cl)cc3)c(=O)oc2c1,0.613 µM

# Molecular target: T4, Cannabinoid receptor 2
# Test: Agonist activity at human CB2 receptor expressed in CHOK1 cells assessed as […] of forskolin-stimulated cAMP level at 10 uM
# Assay type: functional, cell-based
# Settings: CHO-K1
row,SMILES,Activity
1,CCCCCCCC(C)(C)c1cc(O)c2cc(Cc3ccccc3O)c(=O)oc2c1,Active
2,CCCCCc1cc(OC)c2cc(Cc3ccccc3C)c(=O)oc2c1,Active
3,CCCCCc1cc(OC)c2cc(Cc3ccc(Cl)cc3)c(=O)oc2c1,Active
4,CCCCCc1cc(OC)c2cc(Cc3ccccc3OC)c(=O)oc2c1,Active
5,CCCCCCC(C)(C)c1cc(O)c2cc(Cc3ccccc3)c(=O)oc2c1,Active
6,CCCCC1(c2cc(O)c3cc(Cc4ccccc4O)c(=O)oc3c2)CCCC1,Active

# Molecular target: T3, Cannabinoid receptor 1
# Test: Antagonist activity at human CB1 receptor expressed in CHOK1 cells assessed as inhibition of forskolin-stimulated cAMP level at 10 uM
# Assay type: functional, cell-based
# Settings: CHO-K1
row,SMILES,inhibition
1,CCCCCc1cc(O)c2cc(Cc3cccc(O)c3)c(=O)oc2c1,Active
2,CCCCCc1cc(OC)c2cc(Cc3ccccc3C)c(=O)oc2c1,Active
3,CCCCCc1cc(OC)c2cc(Cc3ccc(Cl)cc3)c(=O)oc2c1,Active

# Molecular target: T2, G-protein coupled receptor 55
# Test: Agonist activity at human GPR55 transfected in CHO cells after 90 mins by beta-arrestin translocation assay relative to LPI
# Assay type: cell-based
# Settings: not given
# Summary of the method: (§2)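 CHO cells stably expressing human GPR55 (β-galactosidase fragment complementation) were seeded at 20,000 cells/well in Opti-MEM with 2% FCS for 24 h at 37°C. Compound was diluted in PBS with 10% DMSO and 0.1% BSA, screened at 10 µM and incubated 90 min at 37°C. Galacton-Star/Emerald-II/lysis buffer (1:5:19) was added for 60 min at RT, then luminescence was read. Response is relative to 1 µM LPI (100%).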
row,SMILES,EC50
1,CCCCC/C=C\C/C=C\C/C=C\C/C=C\CCCC(=O)O[C@H](CO)COP(=O)(O)O[C@@H]1[C@H](O)[C@H](O)[C@@H](O)[C@H](O)[C@H]1O,1 µM

# Molecular target: T2, G-protein coupled receptor 55
# Test: Agonist activity at human GPR55 transfected in CHO cells at 10 uM after 90 mins by beta-arrestin translocation assay
# Assay type: cell-based
# Settings: not given
# Summary of the method: as §2
row,SMILES,Activity
1,CCCCCc1cc(O)c2cc(Cc3cccc(O)c3)c(=O)oc2c1,inactive
2,CCCCCCCC(C)(C)c1cc(O)c2cc(Cc3ccccc3O)c(=O)oc2c1,inactive
3,CCCCCc1cc(OC)c2cc(Cc3ccccc3C)c(=O)oc2c1,inactive
4,CCCCCc1cc(OC)c2cc(Cc3ccc(Cl)cc3)c(=O)oc2c1,inactive
5,CCCCCc1cc(OC)c2cc(Cc3ccccc3OC)c(=O)oc2c1,inactive
6,CCCCCCC(C)(C)c1cc(O)c2cc(Cc3ccccc3)c(=O)oc2c1,inactive
7,CCCCC1(c2cc(O)c3cc(Cc4ccccc4O)c(=O)oc3c2)CCCC1,inactive

# Molecular target: T5, N-arachidonyl glycine receptor (Homo sapiens) (UniProt Q14330)
# T5 sequence (whole entry): T1 sequence (Q14330 whole entry)
# Test: Antagonist activity at human GPR18 transfected in CHO cells assessed as delta9-THC-induced beta-arrestin recruitment at 10 uM incubated 60 mins prior to delta9-THC addition by beta-arrestin translocation assay
# Assay type: cell-based
# Design: scale not given: the % may be the effect or the level left
# Settings: not given
# Summary of the method: as §1
row,SMILES,Activity
1,CCCCCc1cc(O)c2cc(Cc3cccc(O)c3)c(=O)oc2c1,27%
2,CCCCCc1cc(OC)c2cc(Cc3ccccc3C)c(=O)oc2c1,34%
3,CCCCCc1cc(OC)c2cc(Cc3ccc(Cl)cc3)c(=O)oc2c1,50%
4,CCCCCc1cc(OC)c2cc(Cc3ccccc3OC)c(=O)oc2c1,20%
5,CCCCC1(c2cc(O)c3cc(Cc4ccccc4O)c(=O)oc3c2)CCCC1,57%

# Molecular target: T4, Cannabinoid receptor 2
# Test: Antagonist activity at human CB2 receptor expressed in CHOK1 cells assessed as inhibition of forskolin-stimulated cAMP level at 10 uM
# Assay type: functional, cell-based
# Settings: CHO-K1
row,SMILES,inhibition
1,CCCCCc1cc(O)c2cc(Cc3cccc(O)c3)c(=O)oc2c1,Active
